# Target: CYP2C19 (Homo sapiens, UniProt P33261)
# Experiment: Inhibition of CYP2C19 at 10 uM
# Assay type: ADME
# In short: (§1)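 Recombinant CYP isoforms each incubated with its own fluorogenic substrate, which is turned into a fluorescent product; fluorescence read on a plate reader. Inhibition taken as concentration-dependent reduction of that fluorescence, with standard inhibitors, buffers and stop reagents from a commercial kit.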
# Sequence of CYP2C19 (P33261 whole entry): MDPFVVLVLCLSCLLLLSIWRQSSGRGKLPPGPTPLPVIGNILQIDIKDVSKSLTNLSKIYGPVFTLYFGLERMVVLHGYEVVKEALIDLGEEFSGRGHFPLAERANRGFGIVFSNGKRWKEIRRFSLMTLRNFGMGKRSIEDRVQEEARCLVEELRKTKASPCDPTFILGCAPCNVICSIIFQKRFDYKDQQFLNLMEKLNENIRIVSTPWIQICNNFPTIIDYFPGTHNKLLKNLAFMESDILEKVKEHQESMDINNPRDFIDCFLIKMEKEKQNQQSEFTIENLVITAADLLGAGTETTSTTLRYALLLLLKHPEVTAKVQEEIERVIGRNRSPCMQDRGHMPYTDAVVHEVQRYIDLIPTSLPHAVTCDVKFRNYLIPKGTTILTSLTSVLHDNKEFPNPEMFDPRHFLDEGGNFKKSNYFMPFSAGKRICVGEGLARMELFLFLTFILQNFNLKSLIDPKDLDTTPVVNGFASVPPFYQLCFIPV
row,Compound,inhibition at 10 µM
1,CC(=S)NC[C@H]1CN(c2ccc(-c3nnc4ncccn34)cc2)C(=O)O1,30%

# Target: CYP2D6 (Homo sapiens, UniProt P10635)
# Experiment: Inhibition of CYP2D6 at 10 uM
# Assay type: ADME
# In short: as §1
# Sequence of CYP2D6 (P10635 whole entry): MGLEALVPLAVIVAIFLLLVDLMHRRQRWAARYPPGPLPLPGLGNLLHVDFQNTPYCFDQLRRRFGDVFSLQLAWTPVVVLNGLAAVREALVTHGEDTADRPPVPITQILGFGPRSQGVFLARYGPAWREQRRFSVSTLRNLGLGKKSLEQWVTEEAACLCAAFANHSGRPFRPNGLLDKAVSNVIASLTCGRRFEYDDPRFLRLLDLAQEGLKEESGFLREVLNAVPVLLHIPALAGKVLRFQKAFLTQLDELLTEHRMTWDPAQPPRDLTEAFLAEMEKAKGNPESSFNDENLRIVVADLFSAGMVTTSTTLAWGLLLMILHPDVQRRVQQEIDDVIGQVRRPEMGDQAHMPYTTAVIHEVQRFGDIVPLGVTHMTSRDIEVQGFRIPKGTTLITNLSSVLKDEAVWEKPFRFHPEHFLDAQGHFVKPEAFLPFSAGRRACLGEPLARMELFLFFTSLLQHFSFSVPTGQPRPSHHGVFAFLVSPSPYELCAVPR
row,Compound,inhibition at 10 µM
1,CC(=S)NC[C@H]1CN(c2ccc(-c3nnc4ncccn34)cc2)C(=O)O1,13%

# Target: CYP3A4 (Homo sapiens, UniProt P08684)
# Experiment: Inhibition of CYP3A4 at 10 uM
# Assay type: ADME
# In short: as §1
# Sequence of CYP3A4 (P08684 whole entry): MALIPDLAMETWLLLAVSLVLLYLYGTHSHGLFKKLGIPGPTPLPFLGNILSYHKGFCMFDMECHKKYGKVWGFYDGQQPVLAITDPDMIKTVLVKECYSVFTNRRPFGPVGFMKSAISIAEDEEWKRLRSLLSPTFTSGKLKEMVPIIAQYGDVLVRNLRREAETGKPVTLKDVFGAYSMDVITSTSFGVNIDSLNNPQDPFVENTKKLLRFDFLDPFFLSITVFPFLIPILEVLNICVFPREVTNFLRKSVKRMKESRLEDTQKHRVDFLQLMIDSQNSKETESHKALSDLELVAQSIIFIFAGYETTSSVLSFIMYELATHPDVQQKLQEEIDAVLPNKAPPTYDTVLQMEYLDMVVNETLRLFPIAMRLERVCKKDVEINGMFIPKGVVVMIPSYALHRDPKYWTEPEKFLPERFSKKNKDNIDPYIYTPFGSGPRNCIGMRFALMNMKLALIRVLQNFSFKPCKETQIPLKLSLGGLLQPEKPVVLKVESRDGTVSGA
row,Compound,inhibition at 10 µM
1,CC(=S)NC[C@H]1CN(c2ccc(-c3nnc4ncccn34)cc2)C(=O)O1,28%

# System: Enterococcus faecalis
# Experiment: Ratio of MIC for Linezolid to compound for Enterococcus faecalis ATCC 29212
# Assay type: functional
row,Compound,Ratio
1,CC(=S)NC[C@H]1CN(c2ccc(-c3nnc4ncccn34)cc2)C(=O)O1,2

# System: Enterococcus faecalis
# Experiment: Antibacterial activity against Enterococcus faecalis ATCC 29212
# Assay type: functional
row,Compound,MIC
1,CC(C)NC(=O)NC[C@H]1CN(c2ccc(-c3nnc4ncccn34)cc2)C(=O)O1,> 16 µg/mL
2,CCCCC(=O)NC[C@H]1CN(c2ccc(-c3nnc4ncccn34)cc2)C(=O)O1,> 16 µg/mL
3,COC(=O)NC[C@H]1CN(c2ccc(-c3nnc4ncccn34)cc2)C(=O)O1,> 16 µg/mL
4,O=C(NC[C@H]1CN(c2ccc(-c3nnc4ncccn34)cc2)C(=O)O1)Oc1ccccc1,> 16 µg/mL
5,CC(C)NC(=S)NC[C@H]1CN(c2ccc(-c3nnc4ncccn34)cc2)C(=O)O1,> 16 µg/mL
6,O=C(NC[C@H]1CN(c2ccc(-c3nnc4ncccn34)cc2)C(=O)O1)C(Cl)Cl,8 µg/mL
7,CC(C)(C)NC(=O)NC[C@H]1CN(c2ccc(-c3nnc4ncccn34)cc2)C(=O)O1,> 16 µg/mL
8,CCCCNC(=O)NC[C@H]1CN(c2ccc(-c3nnc4ncccn34)cc2)C(=O)O1,> 16 µg/mL
9,CCC(=O)NC[C@H]1CN(c2ccc(-c3nnc4ncccn34)cc2)C(=O)O1,16 µg/mL
10,CC(C)C(=O)NC[C@H]1CN(c2ccc(-c3nnc4ncccn34)cc2)C(=O)O1,> 16 µg/mL
11,CC(=S)NC[C@H]1CN(c2ccc(-c3nnc4ncccn34)cc2)C(=O)O1,1 µg/mL

# Target: CYP2C9 (Homo sapiens, UniProt P11712)
# Experiment: Inhibition of CYP2C9 at 10 uM
# Assay type: ADME
# In short: as §1
# Sequence of CYP2C9 (P11712 whole entry): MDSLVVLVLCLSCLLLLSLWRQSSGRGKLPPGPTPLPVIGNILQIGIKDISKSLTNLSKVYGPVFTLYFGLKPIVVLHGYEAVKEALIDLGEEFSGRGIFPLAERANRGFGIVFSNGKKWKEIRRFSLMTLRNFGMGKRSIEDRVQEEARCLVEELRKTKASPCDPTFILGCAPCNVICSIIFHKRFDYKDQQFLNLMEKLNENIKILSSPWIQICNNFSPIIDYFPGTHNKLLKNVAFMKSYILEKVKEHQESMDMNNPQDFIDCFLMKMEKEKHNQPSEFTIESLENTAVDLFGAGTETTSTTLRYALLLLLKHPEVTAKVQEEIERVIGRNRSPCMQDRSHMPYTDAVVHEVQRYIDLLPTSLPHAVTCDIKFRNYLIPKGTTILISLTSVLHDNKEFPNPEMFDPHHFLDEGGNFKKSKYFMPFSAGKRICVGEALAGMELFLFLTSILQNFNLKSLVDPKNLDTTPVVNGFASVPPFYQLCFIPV
row,Compound,inhibition at 10 µM
1,CC(=S)NC[C@H]1CN(c2ccc(-c3nnc4ncccn34)cc2)C(=O)O1,15%

# System: Staphylococcus aureus
# Experiment: Antibacterial activity against Staphylococcus aureus ATCC 25923
# Assay type: functional
row,Compound,MIC
1,CC(C)NC(=O)NC[C@H]1CN(c2ccc(-c3nnc4ncccn34)cc2)C(=O)O1,> 16 µg/mL
2,CCCCC(=O)NC[C@H]1CN(c2ccc(-c3nnc4ncccn34)cc2)C(=O)O1,> 16 µg/mL
3,COC(=O)NC[C@H]1CN(c2ccc(-c3nnc4ncccn34)cc2)C(=O)O1,16 µg/mL
4,O=C(NC[C@H]1CN(c2ccc(-c3nnc4ncccn34)cc2)C(=O)O1)Oc1ccccc1,> 16 µg/mL
5,CC(C)NC(=S)NC[C@H]1CN(c2ccc(-c3nnc4ncccn34)cc2)C(=O)O1,16 µg/mL
6,O=C(NC[C@H]1CN(c2ccc(-c3nnc4ncccn34)cc2)C(=O)O1)C(Cl)Cl,4 µg/mL
7,CC(C)(C)NC(=O)NC[C@H]1CN(c2ccc(-c3nnc4ncccn34)cc2)C(=O)O1,> 16 µg/mL
8,CCCCNC(=O)NC[C@H]1CN(c2ccc(-c3nnc4ncccn34)cc2)C(=O)O1,> 16 µg/mL
9,CCC(=O)NC[C@H]1CN(c2ccc(-c3nnc4ncccn34)cc2)C(=O)O1,16 µg/mL
10,CC(C)C(=O)NC[C@H]1CN(c2ccc(-c3nnc4ncccn34)cc2)C(=O)O1,> 16 µg/mL
11,CC(=S)NC[C@H]1CN(c2ccc(-c3nnc4ncccn34)cc2)C(=O)O1,1 µg/mL

# System: Liver
# Experiment: Metabolic stability in human liver microsomes assessed per gram of liver
# Assay type: ADME, Microsome
row,Compound,Stability
1,CC(=S)NC[C@H]1CN(c2ccc(-c3nnc4ncccn34)cc2)C(=O)O1,0.3 mL/min/g

# System: Escherichia coli
# Experiment: Antibacterial activity against Escherichia coli ATCC 25922
# Assay type: functional
row,Compound,MIC
1,CC(C)NC(=O)NC[C@H]1CN(c2ccc(-c3nnc4ncccn34)cc2)C(=O)O1,> 16 µg/mL
2,CCCCC(=O)NC[C@H]1CN(c2ccc(-c3nnc4ncccn34)cc2)C(=O)O1,> 16 µg/mL
3,COC(=O)NC[C@H]1CN(c2ccc(-c3nnc4ncccn34)cc2)C(=O)O1,> 16 µg/mL
4,O=C(NC[C@H]1CN(c2ccc(-c3nnc4ncccn34)cc2)C(=O)O1)Oc1ccccc1,> 16 µg/mL
5,CC(C)NC(=S)NC[C@H]1CN(c2ccc(-c3nnc4ncccn34)cc2)C(=O)O1,> 16 µg/mL
6,O=C(NC[C@H]1CN(c2ccc(-c3nnc4ncccn34)cc2)C(=O)O1)C(Cl)Cl,> 16 µg/mL
7,CC(C)(C)NC(=O)NC[C@H]1CN(c2ccc(-c3nnc4ncccn34)cc2)C(=O)O1,> 16 µg/mL
8,CCCCNC(=O)NC[C@H]1CN(c2ccc(-c3nnc4ncccn34)cc2)C(=O)O1,> 16 µg/mL
9,CCC(=O)NC[C@H]1CN(c2ccc(-c3nnc4ncccn34)cc2)C(=O)O1,> 16 µg/mL
10,CC(C)C(=O)NC[C@H]1CN(c2ccc(-c3nnc4ncccn34)cc2)C(=O)O1,> 16 µg/mL
11,CC(=S)NC[C@H]1CN(c2ccc(-c3nnc4ncccn34)cc2)C(=O)O1,> 16 µg/mL

# System: Staphylococcus epidermidis
# Experiment: Antibacterial activity Staphylococcus epidermidis ATCC 12228
# Assay type: functional
row,Compound,MIC
1,CC(C)NC(=O)NC[C@H]1CN(c2ccc(-c3nnc4ncccn34)cc2)C(=O)O1,> 16 µg/mL
2,CCCCC(=O)NC[C@H]1CN(c2ccc(-c3nnc4ncccn34)cc2)C(=O)O1,16 µg/mL
3,COC(=O)NC[C@H]1CN(c2ccc(-c3nnc4ncccn34)cc2)C(=O)O1,16 µg/mL
4,O=C(NC[C@H]1CN(c2ccc(-c3nnc4ncccn34)cc2)C(=O)O1)Oc1ccccc1,> 16 µg/mL
5,CC(C)NC(=S)NC[C@H]1CN(c2ccc(-c3nnc4ncccn34)cc2)C(=O)O1,16 µg/mL
6,O=C(NC[C@H]1CN(c2ccc(-c3nnc4ncccn34)cc2)C(=O)O1)C(Cl)Cl,4 µg/mL
7,CC(C)(C)NC(=O)NC[C@H]1CN(c2ccc(-c3nnc4ncccn34)cc2)C(=O)O1,> 16 µg/mL
8,CCCCNC(=O)NC[C@H]1CN(c2ccc(-c3nnc4ncccn34)cc2)C(=O)O1,> 16 µg/mL
9,CCC(=O)NC[C@H]1CN(c2ccc(-c3nnc4ncccn34)cc2)C(=O)O1,16 µg/mL
10,CC(C)C(=O)NC[C@H]1CN(c2ccc(-c3nnc4ncccn34)cc2)C(=O)O1,> 16 µg/mL
11,CC(=S)NC[C@H]1CN(c2ccc(-c3nnc4ncccn34)cc2)C(=O)O1,0.5 µg/mL

# System: Staphylococcus epidermidis
# Experiment: Ratio of MIC for Linezolid to compound for Staphylococcus epidermidis ATCC 12228
# Assay type: functional
row,Compound,Ratio
1,CC(=S)NC[C@H]1CN(c2ccc(-c3nnc4ncccn34)cc2)C(=O)O1,2

# Target: T1, CYP1A2 (Homo sapiens, UniProt P05177)
# T1 sequence (P05177 whole entry): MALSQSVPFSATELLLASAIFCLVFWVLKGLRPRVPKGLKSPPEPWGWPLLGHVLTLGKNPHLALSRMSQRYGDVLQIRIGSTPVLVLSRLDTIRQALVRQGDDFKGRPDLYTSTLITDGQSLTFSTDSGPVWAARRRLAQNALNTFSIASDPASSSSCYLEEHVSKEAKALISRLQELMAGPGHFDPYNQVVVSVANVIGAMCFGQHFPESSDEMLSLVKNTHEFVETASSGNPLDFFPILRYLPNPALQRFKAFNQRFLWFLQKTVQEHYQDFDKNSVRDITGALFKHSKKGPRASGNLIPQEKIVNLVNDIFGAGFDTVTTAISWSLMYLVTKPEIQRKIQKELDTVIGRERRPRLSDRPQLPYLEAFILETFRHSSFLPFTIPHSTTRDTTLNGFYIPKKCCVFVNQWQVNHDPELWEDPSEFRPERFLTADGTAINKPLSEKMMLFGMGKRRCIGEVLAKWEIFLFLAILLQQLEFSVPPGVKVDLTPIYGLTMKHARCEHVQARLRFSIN
# Experiment: Inhibition of CYP1A2 at 10 uM
# Assay type: ADME
# In short: as §1
row,Compound,inhibition at 10 µM
1,CC(=S)NC[C@H]1CN(c2ccc(-c3nnc4ncccn34)cc2)C(=O)O1,0%

# System: Staphylococcus aureus
# Experiment: Ratio of MIC for Linezolid to compound for Staphylococcus aureus ATCC 25923
# Assay type: functional
row,Compound,Ratio
1,CC(=S)NC[C@H]1CN(c2ccc(-c3nnc4ncccn34)cc2)C(=O)O1,2

# System: Staphylococcus aureus
# Experiment: Antibacterial activity against methicillin-resistant Staphylococcus aureus ATCC 43300
# Assay type: functional
# In short: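 MIC determined following CLSI guideline M07-A8 (2009) for dilution susceptibility testing of aerobically growing bacteria.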
row,Compound,MIC
1,CC(C)NC(=O)NC[C@H]1CN(c2ccc(-c3nnc4ncccn34)cc2)C(=O)O1,> 16 µg/mL
2,CCCCC(=O)NC[C@H]1CN(c2ccc(-c3nnc4ncccn34)cc2)C(=O)O1,16 µg/mL
3,COC(=O)NC[C@H]1CN(c2ccc(-c3nnc4ncccn34)cc2)C(=O)O1,16 µg/mL
4,O=C(NC[C@H]1CN(c2ccc(-c3nnc4ncccn34)cc2)C(=O)O1)Oc1ccccc1,> 16 µg/mL
5,CC(C)NC(=S)NC[C@H]1CN(c2ccc(-c3nnc4ncccn34)cc2)C(=O)O1,16 µg/mL
6,O=C(NC[C@H]1CN(c2ccc(-c3nnc4ncccn34)cc2)C(=O)O1)C(Cl)Cl,8 µg/mL
7,CC(C)(C)NC(=O)NC[C@H]1CN(c2ccc(-c3nnc4ncccn34)cc2)C(=O)O1,> 16 µg/mL
8,CCCCNC(=O)NC[C@H]1CN(c2ccc(-c3nnc4ncccn34)cc2)C(=O)O1,> 16 µg/mL
9,CCC(=O)NC[C@H]1CN(c2ccc(-c3nnc4ncccn34)cc2)C(=O)O1,16 µg/mL
10,CC(C)C(=O)NC[C@H]1CN(c2ccc(-c3nnc4ncccn34)cc2)C(=O)O1,16 µg/mL
11,CC(=S)NC[C@H]1CN(c2ccc(-c3nnc4ncccn34)cc2)C(=O)O1,0.5 µg/mL
